Shown are actives, neighbours in structure and some others; about 1.9% of the full set was active somewhere.
TDP2 absorb: blocks human TDP2 phosphodiesterase activity | O95551 | recombinant TDP2, T5PNP hydrolysis, p-nitrophenol absorbance 415 nm | inhibition, % at 12.8 µM | 0.34% of 370,000 active | AID 720702;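 active = inhibition above the mean of all tested compounds plus 3 SD, set per campaign, cut at about 25% in these data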
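System – recombinant human TDP2 · Quantity – TDP2 enzyme at 120 nM final · Doses – single concentration, 12.8 µM nominal, with 1% DMSO · Incubation – 2 h at 37 °C · Measured by – epi absorbance of p-nitrophenol freed from T5PNP by hydrolysis · Read-out – % inhibition relative to enzyme-containing and enzyme-free wells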
NSD2 inh: NSD2 (human) methyltransferase inhibition | O96028 | NSD2 peptide methylation, AlphaScreen, 120 min | inhibition, % at 12.5 µM | 0.54% of 310,000 active; in the data active = inhibition above about 50%
Target sequence (O96028 whole entry, looked up): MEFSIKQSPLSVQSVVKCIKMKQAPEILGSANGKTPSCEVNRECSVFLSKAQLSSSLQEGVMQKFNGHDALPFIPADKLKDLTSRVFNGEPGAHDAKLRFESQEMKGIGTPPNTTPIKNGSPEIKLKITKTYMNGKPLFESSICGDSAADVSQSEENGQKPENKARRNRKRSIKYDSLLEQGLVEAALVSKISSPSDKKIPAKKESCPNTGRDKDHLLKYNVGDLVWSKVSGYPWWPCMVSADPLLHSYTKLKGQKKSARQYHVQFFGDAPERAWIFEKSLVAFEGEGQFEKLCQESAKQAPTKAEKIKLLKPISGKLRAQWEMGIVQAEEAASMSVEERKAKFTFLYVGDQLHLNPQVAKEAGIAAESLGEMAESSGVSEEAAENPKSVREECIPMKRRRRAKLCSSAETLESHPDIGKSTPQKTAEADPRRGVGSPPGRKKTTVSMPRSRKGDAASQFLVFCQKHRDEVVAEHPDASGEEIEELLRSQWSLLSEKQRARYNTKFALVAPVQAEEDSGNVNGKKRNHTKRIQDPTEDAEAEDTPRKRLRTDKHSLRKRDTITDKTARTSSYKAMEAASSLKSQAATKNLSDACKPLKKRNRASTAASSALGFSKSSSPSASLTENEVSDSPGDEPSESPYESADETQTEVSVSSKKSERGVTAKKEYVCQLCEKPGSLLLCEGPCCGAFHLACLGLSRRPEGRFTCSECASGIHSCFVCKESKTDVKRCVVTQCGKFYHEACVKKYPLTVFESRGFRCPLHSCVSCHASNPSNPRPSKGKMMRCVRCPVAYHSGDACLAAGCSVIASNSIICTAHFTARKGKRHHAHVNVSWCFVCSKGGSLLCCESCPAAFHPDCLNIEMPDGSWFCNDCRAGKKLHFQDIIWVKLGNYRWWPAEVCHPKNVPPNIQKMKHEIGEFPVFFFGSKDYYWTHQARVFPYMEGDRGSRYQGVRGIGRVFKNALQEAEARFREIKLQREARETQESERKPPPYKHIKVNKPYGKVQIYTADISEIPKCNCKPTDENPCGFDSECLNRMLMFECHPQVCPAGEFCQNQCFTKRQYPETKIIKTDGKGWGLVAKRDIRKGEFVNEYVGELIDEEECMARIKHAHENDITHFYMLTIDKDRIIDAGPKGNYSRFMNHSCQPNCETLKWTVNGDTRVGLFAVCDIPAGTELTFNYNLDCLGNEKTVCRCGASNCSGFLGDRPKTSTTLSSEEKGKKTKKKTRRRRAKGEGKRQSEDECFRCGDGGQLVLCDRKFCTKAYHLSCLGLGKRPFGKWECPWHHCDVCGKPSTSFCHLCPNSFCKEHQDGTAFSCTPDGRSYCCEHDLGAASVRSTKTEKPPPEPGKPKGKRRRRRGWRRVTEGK
UHRF1 binding: UHRF1 methyl-DNA binding inhibition; 0.75% of 370,000 active; inhibition, % at 4.4 µM; UHRF1 binding to methylated oligo, TR-FRET; AID 687016; Q96T88; in the data active = inhibition above about 21%;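 also: UHRF1 SRA domain binding a hemimethylated CpG hairpin DNA probe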
Casp6 inh: inhibitors of human caspase-6. P55212. 0.53% of 350,000 active. inhibition, % at 12.5 µM. purified caspase-6, Z-VEID-R110 cleavage fluorescence. AID 686996;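 active = mean inhibition across replicates at least about 35%, with every replicate also reaching that limit, limit read from the data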
MBD2 DNA inh: inhibitors of human MBD2 binding to methylated oligonucleotide; Q9UBB5; TR-FRET; inhibition, % at 4.4 µM; 0.31% of 370,000 active; AID 686964; in the data active = inhibition above about 13%
LEDGF integ inh: blocks HIV-1 LEDGF/p75-dependent DNA integration; inhibition, % at 3.7 µM; 0.64% of 370,000 active; TR-FRET IN-LEDGF/p75 DNA integration, Eu/Cy5; AID 743269;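 active = inhibition above the screen-wide mean plus 3 SD, cut at about 13% in these data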;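 also: signal is the Cy5 over europium emission ratio at 671 and 618 nm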
Alpha artifact: AlphaScreen assay artifact in NSD2 counter-screen; AC35, µM (doses to about 10 µM); shares compounds with NSD2 inh; AlphaScreen artifact counterscreen, preloaded methylated H4 peptide; 9.4% of 1,500 active; AID 1053174; call rule not given here
Numbers stand for hits.

`CCOc1ccc2nc3cc(N=Nc4ccc(N)nc4N)ccc3c(N)c2c1` gave NSD2 inh 59 and Alpha artifact inactive.
`CN(C)c1ccc(N=c2sc3ccccc3n2C)cc1` gave TDP2 absorb inactive, NSD2 inh 57, UHRF1 binding inactive, MBD2 DNA inh inactive, LEDGF integ inh inactive and Alpha artifact 8.9µM.
For COc1ccc(NC(=O)CCCNC(=O)c2ccc(Cl)cc2)cc1OC the results were TDP2 absorb inactive, NSD2 inh inactive, UHRF1 binding inactive, Casp6 inh inactive, MBD2 DNA inh inactive and LEDGF integ inh inactive.
Screening COc1cc([C@@H]2OC[C@@H]3[C@H]2CO[C@@H]3c2ccc3c(c2)OCO3)ccc1O returned TDP2 absorb inactive, UHRF1 binding inactive, Casp6 inh inactive, MBD2 DNA inh inactive and LEDGF integ inh inactive.
CCN(CC)CCCn1c(=S)[nH]c2ncccc2c1=O was read as TDP2 absorb inactive, NSD2 inh 55, UHRF1 binding 21, MBD2 DNA inh inactive, LEDGF integ inh inactive and Alpha artifact inactive.
CC(/C=C1\SC(=S)N(NS(=O)(=O)c2ccccc2)C1=O)=C\c1ccccc1 was read as TDP2 absorb inactive, NSD2 inh 54.7, UHRF1 binding inactive, Casp6 inh inactive, MBD2 DNA inh inactive, LEDGF integ inh inactive and Alpha artifact inactive.
For O=C(Nc1ccc(Br)cc1)c1ccc(-n2cnnn2)cc1 the results were TDP2 absorb inactive, NSD2 inh 105, UHRF1 binding inactive, Casp6 inh inactive, MBD2 DNA inh inactive, LEDGF integ inh inactive and Alpha artifact inactive.
`Cc1noc(C)c1S(=O)(=O)N(C)C[C@@H]1Oc2ccc(NS(C)(=O)=O)cc2CC(=O)N([C@@H](C)CO)C[C@@H]1C` gave Casp6 inh inactive.
O=C1NC(NS(=O)(=O)c2ccccc2)(C(F)(F)F)C(=O)N1c1cccc(Cl)c1 (configuration not stated) was read as TDP2 absorb inactive, NSD2 inh 96, UHRF1 binding inactive, Casp6 inh inactive, MBD2 DNA inh inactive, LEDGF integ inh inactive and Alpha artifact inactive.
`CCN(CC)CCCN(Cc1cc2cc3c(cc2[nH]c1=O)OCCO3)C(=O)Nc1ccccc1` gave TDP2 absorb inactive, NSD2 inh 93, UHRF1 binding inactive, MBD2 DNA inh inactive, LEDGF integ inh inactive and Alpha artifact inactive.
CN1C(=O)c2cc(NC(=O)Nc3ccccc3Cl)ccc2OC[C@H]2O[C@H](CC(=O)NCCCN3CCOCC3)CC[C@@H]21 was read as Casp6 inh inactive.
Screening O=C(OC(C(=O)NCc1cccs1)c1ccccn1)c1cccs1 (configuration not stated) returned TDP2 absorb inactive, NSD2 inh inactive, UHRF1 binding inactive, MBD2 DNA inh inactive and LEDGF integ inh inactive.
`CC(=O)N1[C@H](CO)[C@H]2c3ccccc3N(S(=O)(=O)c3ccccc3)C[C@H]21` gave Casp6 inh inactive.
`Cc1cc(=O)[nH]c2ccccc12` gave TDP2 absorb inactive, NSD2 inh inactive, UHRF1 binding inactive, MBD2 DNA inh inactive and LEDGF integ inh inactive.
For CC(/C=C1\SC(=S)N(NS(=O)(=O)c2ccc(C)cc2)C1=O)=C\c1ccccc1 the results were TDP2 absorb inactive, NSD2 inh 73.4, UHRF1 binding inactive, Casp6 inh inactive, MBD2 DNA inh inactive, LEDGF integ inh inactive and Alpha artifact inactive.
For CC1(C(=O)NC(=S)N(CCC#N)c2ccccc2)CC1(Cl)Cl (configuration not stated) the results were TDP2 absorb inactive, NSD2 inh inactive, UHRF1 binding inactive, MBD2 DNA inh inactive and LEDGF integ inh inactive.
`Cc1cc2ccccn2c1C(=O)c1cccc([N+](=O)[O-])c1` gave TDP2 absorb inactive, NSD2 inh inactive, UHRF1 binding inactive, Casp6 inh inactive, MBD2 DNA inh inactive and LEDGF integ inh inactive.
For CNCCCCOc1ccccc1-c1ccccc1 the results were TDP2 absorb inactive, NSD2 inh 64, UHRF1 binding inactive, Casp6 inh inactive, MBD2 DNA inh inactive, LEDGF integ inh inactive and Alpha artifact inactive.
Cn1c(SCc2ccccc2C#N)nc2ccccc2c1=O was read as TDP2 absorb inactive, NSD2 inh 100, UHRF1 binding inactive, Casp6 inh inactive, MBD2 DNA inh inactive, LEDGF integ inh inactive and Alpha artifact inactive.
Screening CC(C)NC(=O)N1CC(=O)N2[C@H](CO)[C@@H](c3ccc(C#CCN(C)C)cc3)[C@H]2C1 returned Casp6 inh inactive.
Screening Cc1cccc(/N=C/c2c(O)ccc3oc4c(c23)CCCC4)n1 returned NSD2 inh inactive.
For Nn1c(SCC(=O)Nc2ccc3c(c2)OCCO3)nnc1-c1ccncc1 the results were TDP2 absorb inactive, NSD2 inh inactive, UHRF1 binding inactive, Casp6 inh inactive, MBD2 DNA inh inactive and LEDGF integ inh inactive.
`O=C(O)CC(C(=O)O)N1C(=O)/C(=C/c2ccc(-c3nc4ccccc4s3)o2)SC1=S` (configuration not stated) gave TDP2 absorb inactive, NSD2 inh 66.9, UHRF1 binding 79.1, MBD2 DNA inh 34.4, LEDGF integ inh 53.2 and Alpha artifact inactive.
O=C1CC(=O)Nc2cc(S(=O)(=O)Nc3ccc(Cl)c(C(F)(F)F)c3)ccc2N1 was read as TDP2 absorb inactive, NSD2 inh 52, UHRF1 binding inactive, Casp6 inh inactive, MBD2 DNA inh inactive, LEDGF integ inh inactive and Alpha artifact inactive.
`COc1ccc(CCNC(=O)CN2C(=O)C(=O)N(C3CCCC3)C2=O)cc1OC` gave TDP2 absorb inactive, NSD2 inh 55, UHRF1 binding inactive, Casp6 inh inactive, MBD2 DNA inh inactive, LEDGF integ inh inactive and Alpha artifact inactive.
For CCN(CC)CCCN(Cc1cc2ccc(C)c(C)c2[nH]c1=O)C(=O)NC1CCCCC1 the results were TDP2 absorb inactive, NSD2 inh 63, UHRF1 binding inactive, MBD2 DNA inh inactive, LEDGF integ inh inactive and Alpha artifact inactive.
Screening O=C(O)C=C1C2CC3CC(C2)CC1C3 returned TDP2 absorb inactive, NSD2 inh 50, UHRF1 binding inactive, MBD2 DNA inh inactive, LEDGF integ inh inactive and Alpha artifact inactive.
Screening C[C@@H]1CCCCO[C@@H](CN(C)C(=O)c2ccccc2)[C@H](C)CN([C@H](C)CO)C(=O)c2cc(NS(C)(=O)=O)ccc2O1 returned Casp6 inh inactive.
`NC1=C(Br)C(=O)c2ccccc2C1=O` gave TDP2 absorb inactive, NSD2 inh 57, UHRF1 binding inactive, Casp6 inh 75, MBD2 DNA inh inactive, LEDGF integ inh inactive and Alpha artifact inactive.
Screening COc1cc(Cn2c(N)c(C#N)c3nc4ccccc4nc32)cc(OC)c1 returned TDP2 absorb inactive, UHRF1 binding inactive, MBD2 DNA inh inactive and LEDGF integ inh inactive.

High-throughput results: PubChem, several laboratories
